{"source": "ChEMBL document CHEMBL4689842", "about": "“EUbOPEN Chemogenomics Library wave 1” (2021)", "test_system": "HEK-293T", "test": "Multiplex assay against HEK293T;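 for Population Tubulin-Different-Phenotype (%): share of the cells with healthy nuclei that show this phenotype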", "assay_type": "toxicity, cell-based", "settings": "human", "how_it_was_run": "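Imaging took place on a CQ1 microscope at 37°C and 5% CO2 once compound had been added to live cells stained at seeding with Hoechst33342, BioTracker Green Microtubule Cytoskeleton Dye, MitoTracker Red and Annexin V Alexa Fluor 680. CellPathfinder machine-learning gating classed cells as Hoechst high-intensity objects or normal cells, classed normal cells as having healthy, pyknosed or fragmented nuclei, and classed pyknosed cells as mitotic or apoptotic. Tubulin, mitochondrial-mass and membrane-permeability phenotypes are per cents of the healthy-nucleus cells.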", "key": {"[1]": {"settings": "12 h, 1 µM, compound concentration 1 uM, replicate 1"}, "[2]": {"settings": "12 h, 1 µM, compound concentration 1 uM, replicate 2"}, "[3]": {"settings": "12 h, 10 µM, compound concentration 10 uM, replicate 1"}, "[4]": {"settings": "12 h, 10 µM, compound concentration 10 uM, replicate 2"}, "[5]": {"settings": "24 h, 1 µM, compound concentration 1 uM, replicate 1"}, "[6]": {"settings": "24 h, 1 µM, compound concentration 1 uM, replicate 2"}, "[7]": {"settings": "24 h, 10 µM, compound concentration 10 uM, replicate 1"}, "[8]": {"settings": "24 h, 10 µM, compound concentration 10 uM, replicate 2"}}, "data": [{"smiles": "CN1CCN(C(=O)C(C)(C)c2ccc(C(=O)Nc3cn4cc(-c5cc(C(C)(C)C)cc(C(C)(C)C)c5)ccc4n3)cc2)CC1", "note": "[T3-CLK-N]", "values": [{"measurement": "Population Apoptotic (%)", "setting": "[1]", "result": 14, "unit": "%"}, {"measurement": "Population Fragmented Nuclei (%)", "setting": "[1]", "result": 15, "unit": "%"}, {"measurement": "Population Healthy Nuclei (%)", "setting": "[1]", "result": 58, "unit": "%"}, {"measurement": "Population Hoechst High Intensity Objects (%)", "setting": "[1]", "result": 12, "unit": "%"}, {"measurement": "Population Membrane Permeable-Phenotype (%)", "setting": "[1]", "result": 5, "unit": "%"}, {"measurement": "Population Mitochondria Different-Phenotype (%)", "setting": "[1]", "result": 7, "unit": "%"}, {"measurement": "Population Mitotic Cells (%)", "setting": "[1]", "result": 85, "unit": "%"}, {"measurement": "Population Normal (%)", "setting": "[1]", "result": 87, "unit": "%"}, {"measurement": "Population Pyknosed Nuclei (%)", "setting": "[1]", "result": 25, "unit": "%"}, {"measurement": "Population Tubulin-Different-Phenotype (%)", "setting": "[1]", "result": 9, "unit": "%"}, {"measurement": "Total Cell Count", "setting": "[1]", "result": 642}, {"measurement": "Population Apoptotic (%)", "setting": "[2]", "result": 10, "unit": "%"}, {"measurement": "Population Fragmented Nuclei (%)", "setting": "[2]", "result": 6, "unit": "%"}, {"measurement": "Population Healthy Nuclei (%)", "setting": "[2]", "result": 84, "unit": "%"}, {"measurement": "Population Hoechst High Intensity Objects (%)", "setting": "[2]", "result": 2, "unit": "%"}, {"measurement": "Population Membrane Permeable-Phenotype (%)", "setting": "[2]", "result": 4, "unit": "%"}, {"measurement": "Population Mitochondria Different-Phenotype (%)", "setting": "[2]", "result": 13, "unit": "%"}, {"measurement": "Population Mitotic Cells (%)", "setting": "[2]", "result": 89, "unit": "%"}, {"measurement": "Population Normal (%)", "setting": "[2]", "result": 97, "unit": "%"}, {"measurement": "Population Pyknosed Nuclei (%)", "setting": "[2]", "result": 9, "unit": "%"}, {"measurement": "Population Tubulin-Different-Phenotype (%)", "setting": "[2]", "result": 21, "unit": "%"}, {"measurement": "Total Cell Count", "setting": "[2]", "result": 1407}, {"measurement": "Population Apoptotic (%)", "setting": "[3]", "result": 21, "unit": "%"}, {"measurement": "Population Fragmented Nuclei (%)", "setting": "[3]", "result": 16, "unit": "%"}, {"measurement": "Population Healthy Nuclei (%)", "setting": "[3]", "result": 46, "unit": "%"}, {"measurement": "Population Hoechst High Intensity Objects (%)", "setting": "[3]", "result": 18, "unit": "%"}, {"measurement": "Population Membrane Permeable-Phenotype (%)", "setting": "[3]", "result": 11, "unit": "%"}, {"measurement": "Population Mitochondria Different-Phenotype (%)", "setting": "[3]", "result": 13, "unit": "%"}, {"measurement": "Population Mitotic Cells (%)", "setting": "[3]", "result": 78, "unit": "%"}, {"measurement": "Population Normal (%)", "setting": "[3]", "result": 81, "unit": "%"}, {"measurement": "Population Pyknosed Nuclei (%)", "setting": "[3]", "result": 36, "unit": "%"}, {"measurement": "Population Tubulin-Different-Phenotype (%)", "setting": "[3]", "result": 30, "unit": "%"}, {"measurement": "Total Cell Count", "setting": "[3]", "result": 631}, {"measurement": "Population Apoptotic (%)", "setting": "[4]", "result": 23, "unit": "%"}, {"measurement": "Population Fragmented Nuclei (%)", "setting": "[4]", "result": 3, "unit": "%"}, {"measurement": "Population Healthy Nuclei (%)", "setting": "[4]", "result": 80, "unit": "%"}, {"measurement": "Population Hoechst High Intensity Objects (%)", "setting": "[4]", "result": 4, "unit": "%"}, {"measurement": "Population Membrane Permeable-Phenotype (%)", "setting": "[4]", "result": 4, "unit": "%"}, {"measurement": "Population Mitochondria Different-Phenotype (%)", "setting": "[4]", "result": 26, "unit": "%"}, {"measurement": "Population Mitotic Cells (%)", "setting": "[4]", "result": 76, "unit": "%"}, {"measurement": "Population Normal (%)", "setting": "[4]", "result": 95, "unit": "%"}, {"measurement": "Population Pyknosed Nuclei (%)", "setting": "[4]", "result": 15, "unit": "%"}, {"measurement": "Population Tubulin-Different-Phenotype (%)", "setting": "[4]", "result": 63, "unit": "%"}, {"measurement": "Total Cell Count", "setting": "[4]", "result": 884}, {"measurement": "Population Apoptotic (%)", "setting": "[5]", "result": 16, "unit": "%"}, {"measurement": "Population Fragmented Nuclei (%)", "setting": "[5]", "result": 12, "unit": "%"}, {"measurement": "Population Healthy Nuclei (%)", "setting": "[5]", "result": 76, "unit": "%"}, {"measurement": "Population Hoechst High Intensity Objects (%)", "setting": "[5]", "result": 10, "unit": "%"}, {"measurement": "Population Membrane Permeable-Phenotype (%)", "setting": "[5]", "result": 14, "unit": "%"}, {"measurement": "Population Mitochondria Different-Phenotype (%)", "setting": "[5]", "result": 5, "unit": "%"}, {"measurement": "Population Mitotic Cells (%)", "setting": "[5]", "result": 83, "unit": "%"}, {"measurement": "Population Normal (%)", "setting": "[5]", "result": 89, "unit": "%"}, {"measurement": "Population Pyknosed Nuclei (%)", "setting": "[5]", "result": 10, "unit": "%"}, {"measurement": "Population Tubulin-Different-Phenotype (%)", "setting": "[5]", "result": 19, "unit": "%"}, {"measurement": "Total Cell Count", "setting": "[5]", "result": 686}, {"measurement": "Population Apoptotic (%)", "setting": "[6]", "result": 4, "unit": "%"}, {"measurement": "Population Fragmented Nuclei (%)", "setting": "[6]", "result": 10, "unit": "%"}, {"measurement": "Population Healthy Nuclei (%)", "setting": "[6]", "result": 84, "unit": "%"}, {"measurement": "Population Hoechst High Intensity Objects (%)", "setting": "[6]", "result": 4, "unit": "%"}, {"measurement": "Population Membrane Permeable-Phenotype (%)", "setting": "[6]", "result": 9, "unit": "%"}, {"measurement": "Population Mitochondria Different-Phenotype (%)", "setting": "[6]", "result": 8, "unit": "%"}, {"measurement": "Population Mitotic Cells (%)", "setting": "[6]", "result": 95, "unit": "%"}, {"measurement": "Population Normal (%)", "setting": "[6]", "result": 95, "unit": "%"}, {"measurement": "Population Pyknosed Nuclei (%)", "setting": "[6]", "result": 5, "unit": "%"}, {"measurement": "Population Tubulin-Different-Phenotype (%)", "setting": "[6]", "result": 40, "unit": "%"}, {"measurement": "Total Cell Count", "setting": "[6]", "result": 1792}, {"measurement": "Population Apoptotic (%)", "setting": "[7]", "result": 27, "unit": "%"}, {"measurement": "Population Fragmented Nuclei (%)", "setting": "[7]", "result": 20, "unit": "%"}, {"measurement": "Population Healthy Nuclei (%)", "setting": "[7]", "result": 46, "unit": "%"}, {"measurement": "Population Hoechst High Intensity Objects (%)", "setting": "[7]", "result": 21, "unit": "%"}, {"measurement": "Population Membrane Permeable-Phenotype (%)", "setting": "[7]", "result": 8, "unit": "%"}, {"measurement": "Population Mitochondria Different-Phenotype (%)", "setting": "[7]", "result": 23, "unit": "%"}, {"measurement": "Population Mitotic Cells (%)", "setting": "[7]", "result": 72, "unit": "%"}, {"measurement": "Population Normal (%)", "setting": "[7]", "result": 78, "unit": "%"}, {"measurement": "Population Pyknosed Nuclei (%)", "setting": "[7]", "result": 33, "unit": "%"}, {"measurement": "Population Tubulin-Different-Phenotype (%)", "setting": "[7]", "result": 56, "unit": "%"}, {"measurement": "Total Cell Count", "setting": "[7]", "result": 614}, {"measurement": "Population Apoptotic (%)", "setting": "[8]", "result": 17, "unit": "%"}, {"measurement": "Population Fragmented Nuclei (%)", "setting": "[8]", "result": 4, "unit": "%"}, {"measurement": "Population Healthy Nuclei (%)", "setting": "[8]", "result": 88, "unit": "%"}, {"measurement": "Population Hoechst High Intensity Objects (%)", "setting": "[8]", "result": 3, "unit": "%"}, {"measurement": "Population Membrane Permeable-Phenotype (%)", "setting": "[8]", "result": 7, "unit": "%"}, {"measurement": "Population Mitochondria Different-Phenotype (%)", "setting": "[8]", "result": 37, "unit": "%"}, {"measurement": "Population Mitotic Cells (%)", "setting": "[8]", "result": 82, "unit": "%"}, {"measurement": "Population Normal (%)", "setting": "[8]", "result": 96, "unit": "%"}, {"measurement": "Population Pyknosed Nuclei (%)", "setting": "[8]", "result": 6, "unit": "%"}, {"measurement": "Population Tubulin-Different-Phenotype (%)", "setting": "[8]", "result": 82, "unit": "%"}, {"measurement": "Total Cell Count", "setting": "[8]", "result": 947}]}]}
